ChEMBL document CHEMBL1124414, “2(1H)-quinolinones with cardiac stimulant activity. 2. Synthesis and biological activities of 6-(N-linked, five-membered heteroaryl) derivatives” (1989)

Key:
Canis familiaris [1] = experiment: Relative inotropic potency compared with 4-[4-[2-(1,1-dioxo-2-isothiazolidinyl)ethyl]-1-piperidinyl]-6,7-dimethoxyquinazoline at 50 ug/kg after administration at 25 ug/kg intravenously to anesthetized dogs; format: functional, Canis lupus familiaris
In short: (§1)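 Anesthetized dogs instrumented for dP/dt max from left ventricular pressure by carotid catheter. Drug given iv in 0.9% saline. The standard quinazoline inotrope (50 μg/kg iv) was tested in the same dog. Relative potency = (% increase in dP/dt max to drug ÷ % increase to standard) × (standard dose ÷ drug dose).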

Canis familiaris [2] = experiment: Compound was examined for effects on cardiac contractility after oral administration of 0.5 mg/Kg to conscious dogs for 1 hr; format: functional, Canis lupus familiaris, Heart
In short: (§2)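 Conscious dogs dosed orally by gavage with a solution of test substance. QA interval recorded every 0.16 h from 0.5 h predose to up to 4 h postdose. Each time-point value is the mean of six consecutive sets, each set the mean over an 8-s period. Result is the change from mean predose control QA interval, read at 1 h and 3 h. Saline-dosed controls n = 8.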

Canis familiaris [3] = experiment: Compound was tested for cardiotonic activity after intravenous administration of 25 ug/Kg to anesthetized dogs; format: functional, Canis lupus familiaris
In short: (§3)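 Anesthetized dogs with left ventricular pressure recorded by Millar catheter via the carotid artery. The signal is differentiated to give dP/dt max as the contractility index. Equilibration 0.75 h after surgery. Drug given iv in 0.9% saline 0.5 h after a standard inotrope (50 μg/kg). Doses repeated once control levels returned, at least 0.5 h apart. Result is % increase in dP/dt max after a single dose.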

Canis familiaris [4] = experiment: Compound was examined for effects on cardiac contractility to decrease in QA interval after oral administration of 0.5 mg/Kg to conscious dogs for 3h; format: functional, Canis lupus familiaris, Heart; in short: as §2
Canis familiaris [5] = experiment: Compound was examined for effects on cardiac contractility to decrease in QA interval after oral administration of 0.125 mg/Kg to conscious dogs for 3h; format: functional, Canis lupus familiaris, Heart; in short: as §2
Canis familiaris [6] = experiment: Relative inotropic potency compared with 4-[4-[2-(1,1-dioxo-2-isothiazolidinyl)ethyl]-1-piperidinyl]-6,7-dimethoxyquinazoline at 50 ug/kg after administration at 12.5 ug/kg intravenously to anesthetized dogs; format: functional, Canis lupus familiaris; in short: as §1
Canis familiaris [7] = experiment: Compound was tested for cardiotonic activity after intravenous administration of 12.5 ug/Kg to anesthetized dogs; format: functional, Canis lupus familiaris; in short: as §3
Canis familiaris [8] = experiment: Compound was examined for effects on cardiac contractility after oral administration of 0.125 mg/Kg to conscious dogs for 1 hr; format: functional, Canis lupus familiaris, Heart; in short: as §2
Canis familiaris [9] = experiment: Compound was examined for effects on cardiac contractility to decrease in QA interval after oral administration of 0.25 mg/Kg to conscious dogs for 3h; format: functional, Canis lupus familiaris, Heart; in short: as §2
Canis familiaris [10] = experiment: Compound was examined for effects on cardiac contractility after oral administration of 0.25 mg/Kg to conscious dogs for 1 hr; format: functional, Canis lupus familiaris, Heart; in short: as §2
Canis familiaris [11] = experiment: Relative inotropic potency compared with 4-[4-[2-(1,1-dioxo-2-isothiazolidinyl)ethyl]-1-piperidinyl]-6,7-dimethoxyquinazoline at 50 ug/kg after administration at 10 ug/kg intravenously to anesthetized dogs; format: functional, Canis lupus familiaris; in short: as §1
Canis familiaris [12] = experiment: Compound was tested for cardiotonic activity after intravenous administration of 10 ug/Kg to anesthetized dogs; format: functional, Canis lupus familiaris; in short: as §3
Canis familiaris [13] = experiment: Compound was tested for cardiotonic activity after intravenous administration of 6.25 ug/Kg to anesthetized dogs; format: functional, Canis lupus familiaris; in short: as §3
Canis familiaris [14] = experiment: Compound was examined for effects on cardiac contractility to decrease in QA interval after oral administration of 0.0625 mg/Kg to conscious dogs for 3h; format: functional, Canis lupus familiaris, Heart; in short: as §2
Canis familiaris [15] = experiment: Relative inotropic potency compared with 4-[4-[2-(1,1-dioxo-2-isothiazolidinyl)ethyl]-1-piperidinyl]-6,7-dimethoxyquinazoline at 50 ug/kg after administration at 6.5 ug/kg intravenously to anesthetized dogs; format: functional, Canis lupus familiaris; details: in the assay text read “6.25 ug/kg” for “6.5 ug/kg”; in short: as §1
Canis familiaris [16] = experiment: Compound was examined for effects on cardiac contractility after oral administration of 0.0625 mg/Kg to conscious dogs for 1 hr; format: functional, Canis lupus familiaris, Heart; in short: as §2
Canis familiaris [17] = experiment: Compound was tested for cardiotonic activity after intravenous administration of 250 ug/Kg to anesthetized dogs; format: functional, Canis lupus familiaris; in short: as §3
Canis familiaris [18] = experiment: Relative inotropic potency compared with 4-[4-[2-(1,1-dioxo-2-isothiazolidinyl)ethyl]-1-piperidinyl]-6,7-dimethoxyquinazoline at 50 ug/kg after administration at 250 ug/kg intravenously to anesthetized dogs; format: functional, Canis lupus familiaris; in short: as §1
Canis familiaris [19] = experiment: Compound was examined for effects on cardiac contractility after oral administration of 1 mg/Kg to conscious dogs for 1 hr; format: functional, Canis lupus familiaris, Heart; in short: as §2
Canis familiaris [20] = experiment: Relative inotropic potency compared with 4-[4-[2-(1,1-dioxo-2-isothiazolidinyl)ethyl]-1-piperidinyl]-6,7-dimethoxyquinazoline at 50 ug/kg after administration at 50 ug/kg intravenously to anesthetized dogs; format: functional, Canis lupus familiaris; in short: as §1
Canis familiaris [21] = experiment: Compound was tested for cardiotonic activity after intravenous administration of 50 ug/Kg to anesthetized dogs; format: functional, Canis lupus familiaris; in short: as §3
Canis familiaris [22] = experiment: Compound was examined for effects on cardiac contractility to decrease in QA interval after oral administration of 1 mg/Kg to conscious dogs for 3h; format: functional, Canis lupus familiaris, Heart; in short: as §2
Canis familiaris [23] = experiment: Relative inotropic potency compared with 4-[4-[2-(1,1-dioxo-2-isothiazolidinyl)ethyl]-1-piperidinyl]-6,7-dimethoxyquinazoline at 50 ug/kg after administration of 50 ug/kg intravenously to anesthetized dogs; format: functional, Canis lupus familiaris; in short: as §1
Canis familiaris [24] = experiment: Relative inotropic potency compared with 4-[4-[2-(1,1-dioxo-2-isothiazolidinyl)ethyl]-1-piperidinyl]-6,7-dimethoxyquinazoline at 50 ug/kg after iv administration of 25 ug/kg to anesthetized dogs; format: functional, Canis lupus familiaris; in short: as §1

For `Cc1cc(-n2cncn2)cc2ccc(O)nc12`, the Relative inotropic potency (Canis familiaris [1]) was 3.6, the “Decrease in QA interval” value (Canis familiaris [2]) was 21 ms and the “Increase in dP/dt max” value (Canis familiaris [3]) was 67%. For the same compound, the “Decrease in QA interval” value (Canis familiaris [4]) was 21 ms.
With `Cc1cc(-n2ccnc2C)cc2ccc(O)nc12` the “Decrease in QA interval” value (Canis familiaris [5]) was 13 ms, the Relative inotropic potency (Canis familiaris [6]) was 5.5 and the “Increase in dP/dt max” value (Canis familiaris [7]) was 50%. The “Decrease in QA interval” value (Canis familiaris [8]) was 14 ms.
With `Cc1cc(-n2cnnn2)cc2ccc(O)nc12` the Relative inotropic potency (Canis familiaris [1]) was 3.4, the “Decrease in QA interval” value (Canis familiaris [9]) was 16 ms and the “Increase in dP/dt max” value (Canis familiaris [3]) was 117%. The “Decrease in QA interval” value (Canis familiaris [10]) was 15 ms.
In the case of `Cc1cn(-c2cc(C)c3nc(O)cc(C)c3c2)c(C)n1`, the Relative inotropic potency (Canis familiaris [11]) is reported as 1.2 and the “Increase in dP/dt max” value (Canis familiaris [12]) is reported as 10%.
For `Cc1cc(-n2cnc(C(F)(F)F)c2)cc2ccc(O)nc12`, the “Decrease in QA interval” value (Canis familiaris [5]) was 5 ms, the Relative inotropic potency (Canis familiaris [6]) was 4.5 and the “Increase in dP/dt max” value (Canis familiaris [7]) was 82%. For the same compound, the “Decrease in QA interval” value (Canis familiaris [8]) was 11 ms.
In the case of `Cc1cn(-c2cc(C)c3nc(O)ccc3c2)cn1`, the “Increase in dP/dt max” value (Canis familiaris [13]) is reported as 59%, the “Decrease in QA interval” value (Canis familiaris [14]) is reported as 7 ms and the Relative inotropic potency (Canis familiaris [15]) is reported as 16.3. For the same compound, the “Decrease in QA interval” value (Canis familiaris [16]) was 12 ms.
With `Cc1cn(-c2ccc3nc(O)ccc3c2)c(C)n1` the “Increase in dP/dt max” value (Canis familiaris [17]) was 29% and the Relative inotropic potency (Canis familiaris [18]) was 0.2.
In the case of `Cc1cn(-c2cc(C)c3c(c2)CCC(=O)N3)c(C)n1`, the “Decrease in QA interval” value (Canis familiaris [19]) is reported as 12 ms, the Relative inotropic potency (Canis familiaris [20]) is reported as 0.9 and the “Increase in dP/dt max” value (Canis familiaris [21]) is reported as 52%. The “Decrease in QA interval” value (Canis familiaris [22]) was 13 ms.
For `Cc1cn(-c2cc(C(F)(F)F)c3nc(O)ccc3c2)c(C)n1`, the “Increase in dP/dt max” value (Canis familiaris [17]) was 22% and the Relative inotropic potency (Canis familiaris [18]) was 0.2.
For `Cc1cc(-n2cccn2)cc2ccc(O)nc12`, the “Increase in dP/dt max” value (Canis familiaris [21]) was 79% and the Relative inotropic potency (Canis familiaris [23]) was 1.7.
In the case of `Cc1cc(-n2ncnn2)cc2ccc(O)nc12`, the Relative inotropic potency (Canis familiaris [20]) is reported as 1.1 and the “Increase in dP/dt max” value (Canis familiaris [21]) is reported as 24%.
For `Cc1cc(-n2cncc2C)cc2ccc(O)nc12`, the “Decrease in QA interval” value (Canis familiaris [5]) was 11 ms, the Relative inotropic potency (Canis familiaris [6]) was 4.9 and the “Increase in dP/dt max” value (Canis familiaris [7]) was 55%. For the same compound, the “Decrease in QA interval” value (Canis familiaris [8]) was 14 ms.
`Cc1cc(-n2cnnc2)cc2ccc(O)nc12` was tested, and the Relative inotropic potency (Canis familiaris [1]; in the assay text read “administration at 50 ug/kg” for “administration at 25 ug/kg”) was 2.3, the “Decrease in QA interval” value (Canis familiaris [9]) was 17 ms and the “Increase in dP/dt max” value (Canis familiaris [21]) was 68%. For the same compound, the “Decrease in QA interval” value (Canis familiaris [10]) was 15 ms.
For `Cc1cn(-c2cc(C)c3c(c2)C(C)CC(=O)N3)c(C)n1` (stereo unspecified), the Relative inotropic potency (Canis familiaris [11]) was 1.9 and the “Increase in dP/dt max” value (Canis familiaris [12]) was 20%.
In the case of `Cc1cc(-n2ccnc2)cc2ccc(O)nc12`, the “Decrease in QA interval” value (Canis familiaris [9]) is reported as 15 ms, the “Increase in dP/dt max” value (Canis familiaris [3]) is reported as 139% and the “Decrease in QA interval” value (Canis familiaris [10]) is reported as 20 ms. The Relative inotropic potency (Canis familiaris [24]) was 4.5.
For `Cc1[nH]c(=O)c(C#N)cc1-c1ccncc1` [MILRINONE], the Relative inotropic potency (Canis familiaris [1]) was 1.6, the “Decrease in QA interval” value (Canis familiaris [9]) was 7 ms and the “Increase in dP/dt max” value (Canis familiaris [3]) was 46%. For the same compound, the “Decrease in QA interval” value (Canis familiaris [10]) was 13 ms.
For `Cc1cn(-c2cc(C)c3[nH]c(=O)ccc3c2)c(C)n1` [NANTERINONE], the “Decrease in QA interval” value (Canis familiaris [9]) was 17 ms, the Relative inotropic potency (Canis familiaris [6]) was 7.6 and the “Increase in dP/dt max” value (Canis familiaris [7]) was 40%. The “Decrease in QA interval” value (Canis familiaris [10]) was 16 ms.
